From PubChem BioAssay
This is a sample that favours compounds with a hit; in the whole collection about 3% have one here.
SENP6 block = SENP6 protease inhibitors, primary screen, biochemical, luminescence, uHTS; Sentrin-specific protease 6 (Homo sapiens), Q9GZR1; Recombinant SENP6 catalytic domain, aminoluciferin luminescence; inhibition, % at 10 µM; hit rate 1.8% among 330,000; AID 2599, 2010;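 active means inhibition above about 50% at the single tested dose, limit read from the data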
SENP7 block = SENP7 protease inhibitors, primary screen, biochemical, luminescence, uHTS; inhibition, % at 5 µM; hit rate 1.5% among 330,000; recombinant SENP7, Z-RLRGG-aminoluciferin luminescence, 40 min; Sentrin-specific protease 7 (Homo sapiens), Q9BQF6;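 active means inhibition above about 50% at the single test dose, limit read from the data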
Target sequence (Q9BQF6 706-1050 limits assumed): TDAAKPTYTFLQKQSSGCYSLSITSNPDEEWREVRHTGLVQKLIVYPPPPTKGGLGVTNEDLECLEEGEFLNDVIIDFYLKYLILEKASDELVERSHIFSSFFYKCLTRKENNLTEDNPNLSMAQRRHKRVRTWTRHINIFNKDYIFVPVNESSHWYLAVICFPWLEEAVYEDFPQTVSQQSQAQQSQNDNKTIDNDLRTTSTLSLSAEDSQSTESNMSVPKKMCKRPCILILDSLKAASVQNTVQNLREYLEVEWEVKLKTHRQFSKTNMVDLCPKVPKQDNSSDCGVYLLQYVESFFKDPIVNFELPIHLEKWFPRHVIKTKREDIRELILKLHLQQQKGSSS
SENP8 block-1 = human SENP8 protease inhibitors, primary screen, biochemical, fluorescence, Nedd8 protein substrate, uHTS | Sentrin-specific protease 8 (Homo sapiens), Q96LD8 | recombinant SENP8 | inhibition, % at 20 µM | hit rate 0.64% among 360,000 | AID 602440, 2012; in the data active means inhibition mostly above about 40%, no sharp cut-off; inactive means mostly below about 27%
SENP8 block-2 = SENP8 protease inhibitors, primary screen, biochemical, luminescence. Sentrin-specific protease 8 (Homo sapiens), Q96LD8. purified SENP8, Z-RLRGG-aminoluciferin cleavage. inhibition, % at 10 µM. hit rate 1.2% among 330,000. AID 2540, 2010; in the data active means inhibition above about 50%
UBC13 polyUb = UBC13 polyubiquitin chain formation inhibitors, primary screen, biochemical, TR-FRET, uHTS; inhibition, % at 20 µM; AID 485273, 2010; hit rate 0.47% among 330,000; Ubiquitin-conjugating enzyme E2 N (Homo sapiens), P61088; in the data active means inhibition above about 45%, passing the limit was not always enough
Target sequence (P61088 whole entry, looked up): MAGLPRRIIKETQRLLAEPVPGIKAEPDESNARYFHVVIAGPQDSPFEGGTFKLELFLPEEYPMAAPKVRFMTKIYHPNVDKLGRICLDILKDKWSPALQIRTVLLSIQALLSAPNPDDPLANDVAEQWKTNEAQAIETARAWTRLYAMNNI
Apaf-1 inh = inhibitors of human Apaf-1 apoptosome, primary screen, biochemical, DEVD-Rh110 fluorescence, uHTS; reconstituted apoptosome caspase-3 activity; inhibition, % at 20 µM; Apoptotic protease-activating factor 1 (Homo sapiens), O14727; AID 489030, 2010; hit rate 0.71% among 330,000; active means inhibition of at least 40% at 20 µM
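System: reconstituted apoptosome with Apaf-1, cytochrome c, caspase-9, procaspase-3, dATP; Signal: Rh110 fluorescence intensity; Schedule: 30 min compound preincubation, 50 min activation, room temperature; Reagent: cytochrome c trigger plus (Z-DEVD)2-Rh110 caspase-3 substrate.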
SENP8 conf = SENP8 protease inhibitors, retest, confirmation, biochemical, luminescence, single concentration; shares compounds with SENP7 block; Recombinant SENP8, Z-RLRGG-aminoluciferin luminescence, 60 min; inhibition, % at 12.5 µM; hit rate 40% among 6,200;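 active means mean inhibition across replicates above about 50%, limit read from the data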
SENP6 confirm = SENP6 protease inhibitors, confirmation, biochemical, luminescence, single concentration. shares compounds with SENP7 block. recombinant SENP6, Z-RLRGG-aminoluciferin luminescence. inhibition, % at 12.5 µM. hit rate 58% among 6,200. AID 488915, 2010
SENP7 conf = SENP7 protease inhibitors, retest, confirmation, biochemical, luminescence, single concentration; AID 488917, 2010; recombinant SENP7, Z-RLRGG-aminoluciferin luminescence, 40 min; shares compounds with SENP7 block; hit rate 69% among 6,200; inhibition, % at 12.5 µM
Casp3 select = caspase-3 protease inhibitors, confirmation, selectivity assay for SENP inhibitor project, biochemical, single concentration. hit rate 60% among 6,200. AID 488918, 2010. purified caspase-3, Z-DEVD-aminoluciferin luminescence, 60 min. shares compounds with SENP7 block. inhibition, % at 12.5 µM;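 active means mean inhibition above about 50%, limit read from the data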
Luc interf = counter-screen for SENP inhibitors: luminescence interference; shares compounds with SENP7 block; Pre-incubated SENP8/Z-RLRGG-aminoluciferin, luciferase luminescence interference; inhibition, % at 12.5 µM; hit rate 39% among 6,200; AID 488919;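 active means mean inhibition above about 50% when retested at one dose, limit read from the data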
Hits are given with their value; n = inactive; x = no result shown.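 How the source made its calls, unless noted: active means mean inhibition above about 50% in the one-dose retest (limit read from the data); inactive means the rest.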

SMILES	SENP6 block	SENP7 block	SENP8 block-1	SENP8 block-2	UBC13 polyUb	Apaf-1 inh	SENP8 conf	SENP6 confirm	SENP7 conf	Casp3 select	Luc interf
COc1cccc(C(=O)OCC(=O)Nc2sc3c(c2C(N)=O)CCC3)c1O	n	n	n	n	n	n	x	x	x	x	x
O=C(COc1cccc(NC(=O)c2cccc([N+](=O)[O-])c2)c1)c1ccc(Br)cc1	n	n	n	n	n	n	x	x	x	x	x
CC[C@H](C)Cc1cn([C@@H](CCCN=C(N)N)C(=O)NCCCCCCCCCCC(=O)N2CCNCC2)nn1	n	n	n	n	n	n	x	x	x	x	x
O=C(Nc1cccc(F)c1)Nc1ccccn1	58	n	n	n	n	n	n	n	75	54	n
CN=C1S/C(=C\c2ccc(N3CCOCC3)cc2C)C(=O)N1C	n	n	n	n	n	n	x	x	x	x	x
CCOc1ccc(-n2nc3cc(C)c(N)cc3n2)cc1	73	n	n	n	n	n	n	74	94	n	n
CSc1ccccc1C(=O)Nc1ccc(C)c(C)c1	65	68	n	n	n	n	54	52	84	74	70
COc1ccc(CNC(=O)COC(=O)c2nc3nc(C)cc(C)n3n2)cc1	n	n	n	n	n	n	x	x	x	x	x
Cc1ccc(-c2nnc(-c3ccccc3)o2)cc1	92	93	n	82	n	n	n	80	96	86	54
C#CCN1C(=O)S/C(=C\c2ccc(-c3ccc(Cl)c(C(=O)O)c3)o2)C1=O	70	n	n	n	n	n	74	74	82	n	n
CC(C)(C)NC(=S)Nc1ccc(Nc2ccccc2)cc1	n	50.5	n	n	n	n	n	n	n	n	n
CC(C)n1nnc(-c2ccc(OCc3ccccc3F)cc2)n1	90	90	n	90	n	n	n	91	100	82	62
CCN(c1ccccc1)S(=O)(=O)c1cccc(C(=O)NCC(c2ccc(F)cc2)N2CCOCC2)c1 (centres undefined)	x	x	n	x	x	x	x	x	x	x	x
CCN(CC)CCCNC(=O)c1cc2c(-c3cccc(OC)c3)nn(C)c2s1	n	n	n	n	n	n	x	x	x	x	x
O=C(Cn1ccc2ccccc2c1=O)NCCC(=O)N1CCN(c2cccc(Cl)c2)CC1	n	n	n	n	n	n	x	x	x	x	x
Cc1cnn2c(C3CC3)ccnc12	n	n	n	n	n	n	x	x	x	x	x
O=C1CCC/C(=N\NC(=O)c2ccc(CSc3cccc4cccnc34)cc2)C1	n	n	n	n	n	n	x	x	x	x	x
O=C(O)c1ccc(N=NN2CCCCC2)cc1	68	n	n	n	n	n	54	n	85	57	66
Nc1nc(-c2ccccc2)cs1	n	n	n	n	n	n	x	x	x	x	x
COc1cccc2sc(Nc3nnc(-c4cccs4)o3)nc12	91.8	72.7	n	83.5	n	n	84.2	84.0	96.7	82.6	55.3
Clc1ccccc1-c1ncc(-c2ccccc2)o1	90.6	92.4	n	87.5	n	n	79.4	91.5	98.7	79.2	83.7
O=C(Cc1ccc(Cl)cc1)NCc1ccccc1Cl	n	n	n	n	n	n	x	x	x	x	x
Cc1nn(-c2ncc(C(F)(F)F)cc2Cl)c(=O)n1-c1ccccc1F	n	n	n	n	n	n	x	x	x	x	x
O=C(NC(=S)Nc1ccc2c(c1)OCCO2)c1ccccc1	76	n	n	n	n	n	59	61	88	54	59
CCOc1ccc(-c2nc(CSCC(=O)NCC3CCCO3)c(C)o2)cc1 (centres undefined)	n	n	n	n	n	n	x	x	x	x	x
SMILES	SENP6 block	SENP7 block	SENP8 block-1	SENP8 block-2	UBC13 polyUb	Apaf-1 inh	SENP8 conf	SENP6 confirm	SENP7 conf	Casp3 select	Luc interf
O=C(Oc1ccc(-c2ccccc2)cc1)c1ccco1	x	x	n	x	x	x	x	x	x	x	x
Cc1ccc2c(c1)N(C(=O)CCC(=O)NCCCN1CCN(C)CC1)CCO2	n	n	n	n	n	n	x	x	x	x	x
Cc1cccc(Nc2nc3ccccc3s2)c1C	69	83	n	65	n	n	n	74	94	59	n
O=C(/C=C/c1ccccc1)C1C(=O)c2ccccc2C1=O	n	n	n	n	n	n	x	x	x	x	x
Cc1cc(C)n2c(SCC(=O)Nc3cc(S(=O)(=O)N(C)C)ccc3C)nnc2n1	n	n	n	n	n	n	x	x	x	x	x
COc1ccc(C)c2sc(=NC(=O)c3ccccc3)n(C)c12	n	99	n	n	n	n	n	78	85	90	n
CC(=O)c1c(C)[nH]c(C(=O)Nc2ccc3c(c2)OCCO3)c1C	57.6	57.5	n	n	n	n	57.1	53.3	83.8	75.1	59.7
O=C(Nc1ccc(S(=O)(=O)NC2=NCCCCC2)cc1)c1cc(F)c(F)cc1Cl	n	n	n	n	n	n	x	x	x	x	x
COc1ccc(N(C(=O)CNC(=O)c2ccco2)C(C(=O)NC2CCCCC2)c2ccco2)cc1 (centres undefined)	60.3	n	n	n	n	n	n	n	n	n	n
CCOc1ccccc1C(=O)N[C@H](C(=O)OCC(=O)Nc1nnc(-c2ccccc2)o1)C(C)C	x	x	n	x	x	x	x	x	x	x	x
CC(=O)/C(N=Nc1ccc2c(c1)OCO2)=C(\C)O	84	83	n	59	n	n	n	n	78	74	n
COc1cc2ccc(NC(C)=O)cc2cc1OC	x	x	n	x	x	x	x	x	x	x	x
CCOC(=O)C(=O)NNc1ccccc1C	n	n	n	n	n	n	x	x	x	x	x
O=C1N=c2ccccc2=C1c1sc(NS(=O)(=O)Cc2ccccc2)nc1O	87.9	69.1	n	n	n	n	77.9	72.9	92.4	n	n
Cn1nc(C(=O)Nc2ccc3c(c2)OCCO3)cc1C(=O)O	56	66	n	n	n	n	56	54	86	85	64
Cc1cc(/C=C2\SC(=S)N(C)C2=O)c(C)n1-c1cccc(O)c1	90	60	n	80	n	n	n	n	n	n	n
